# RORa activator: activators of human nuclear receptor RORA; P35398; CHO-K1 Gal4-RORA LBD luciferase reporter, luminescence; percent increase over mock-subtracted basal signal; activation, % at 10 µM; 65,000 compounds, 1.5% hits;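 active = activation above the mean of all tested compounds plus 3 SD, cut at about 49% in these data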;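 note: 0% = DMSO-treated RORA cells and 100% = added signal equal to DMSO minus mock-transfected cells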
# ERa coact inh: ER-alpha (human) coactivator binding inhibition. TR-FRET ER-alpha LBD / SRC-1 peptide, estradiol-bound. AID 629. P03372. 86,000 compounds, 1.7% hits. inhibition, % at 25.6 µM; in the data active = inhibition above about 50%;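 note: 0% = receptor plus peptide control and 100% = peptide only without receptor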
# BAP1 inh: human BAP1 deubiquitinase inhibition; Q92560; AID 436; recombinant BAP1, Ub-AMC hydrolysis fluorescence kinetic; hits give low values; 72,000 compounds, 0.48% hits; calls only at 20 µM;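 active = activity remaining at or below 50% of control, provided the compound also passes the data quality filters; inactive = the rest, including low values that fail the filters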;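 note: 100% = DMSO wells rate and 0% = substrate alone blank rate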
# Target sequence (Q92560 whole entry, looked up): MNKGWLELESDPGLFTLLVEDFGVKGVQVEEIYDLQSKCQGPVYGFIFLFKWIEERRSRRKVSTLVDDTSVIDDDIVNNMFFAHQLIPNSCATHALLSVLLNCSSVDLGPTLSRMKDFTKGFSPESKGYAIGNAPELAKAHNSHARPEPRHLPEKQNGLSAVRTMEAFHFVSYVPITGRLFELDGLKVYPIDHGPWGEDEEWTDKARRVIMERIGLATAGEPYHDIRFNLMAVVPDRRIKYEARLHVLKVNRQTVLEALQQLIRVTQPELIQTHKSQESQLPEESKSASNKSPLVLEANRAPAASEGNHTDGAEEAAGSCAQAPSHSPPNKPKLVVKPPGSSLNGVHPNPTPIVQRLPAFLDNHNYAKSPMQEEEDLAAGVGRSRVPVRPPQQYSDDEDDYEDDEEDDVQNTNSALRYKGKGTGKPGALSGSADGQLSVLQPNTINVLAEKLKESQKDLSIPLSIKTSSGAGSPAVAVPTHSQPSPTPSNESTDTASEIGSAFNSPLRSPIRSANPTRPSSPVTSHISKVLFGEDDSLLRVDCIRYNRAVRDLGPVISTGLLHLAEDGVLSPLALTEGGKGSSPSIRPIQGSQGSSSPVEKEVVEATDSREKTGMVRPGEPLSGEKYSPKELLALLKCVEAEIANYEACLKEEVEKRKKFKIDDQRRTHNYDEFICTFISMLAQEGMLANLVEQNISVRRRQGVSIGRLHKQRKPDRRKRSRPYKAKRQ
# ERb SRC1 inh: blocks coactivator binding to human estrogen receptor beta; Q92731; TR-FRET ER-beta LBD / SRC1-Cy5 peptide binding; receptor agonist-loaded with 1 µM estradiol; inhibition, % at 25.6 µM; 86,000 compounds, 1.3% hits; AID 633;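 active = compounds whose percent inhibition of the receptor-coactivator binding signal exceeds about 50% in the single-dose screen, limit read from the data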;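 note: 0% = receptor plus peptide wells without compound and 100% = peptide-only wells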
# SF-1 act: activators of human nuclear receptor SF-1; Q13285; CHO-K1 Gal4-SF-1 LBD luciferase reporter; % increase over DMSO SF-1-specific signal; activation, % at 10 µM; 65,000 compounds, 1.9% hits;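 active = activation above the mean activation of all tested compounds plus 3 SD, cut at about 50% in these data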
#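 material = CHO-K1 cells with Gal4–hSF-1 LBD chimera plus Gal4-driven luciferase | compound = 10 µM single point, 1% DMSO | incubation = 20 h compound exposure at 37 °C after 1 h cell settling | measured by = SteadyLite luciferase luminescence | evaluation = percent activation relative to DMSO median and mock-transfected background | control set = DMSO negative control and −SF1 background wells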
# ERa SRC1 pot: enhances coactivator binding to human estrogen receptor alpha | TR-FRET ERalpha-LBD/SRC-Cy5 coactivator binding, 2 h; 100 = basal binding, no effect | 86,000 compounds, 1.3% hits | P03372 | coactivator binding (% of control), % at 25.6 µM; in the data active = activity above about 200%;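 note: binding measured in presence of low estradiol as agonist stimulus; 0% = peptide alone without receptor and 100% = receptor with peptide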
# * marks the source's active call; other numbers are inactive results; i = inactive; . = no result given; + = active, no number; [ ] = dose if it differs, or a comment. The list is not random: actives were taken first. Their share in the collection is about 5.1%.
SMILES,RORa activator,ERa coact inh,BAP1 inh,ERb SRC1 inh,SF-1 act,ERa SRC1 pot
N=c1n(CCN2CCOCC2)c2ccccc2n1CC(=O)c1ccco1,.,.,i,.,.,.
CCOC(=O)c1c(C)oc2cc(Br)c(OC(=O)c3ccco3)cc12,.,.,i,.,.,.
COCCCn1c2nc3ccccc3nc2c2c(=O)n(-c3ccccc3OC)cnc21,-16,0,.,1,-4,92
Cn1c2ccccc2c2nnc(SCC(=O)N3c4ccccc4Sc4ccccc43)nc21,.,.,i,.,.,.
CCCn1nnc(NC(=O)c2cc3ccccc3o2)n1,49*,-2,i,2,20,81
CC(C)(C)NC(=O)c1cccc(NC(=O)c2ccc(NC(=O)c3ccco3)cc2)c1,-3,11,i,6,2,95
Clc1ccccc1N=c1oc2ccccc2cc1-c1nc2ccccc2[nH]1,.,.,i,.,.,.
Cc1n[nH]c(C)c1CCc1nc2c3ccccc3nc(SCC(=O)Nc3ccccc3F)n2n1,.,73*[fluorescence artefact?],.,59*[fluorescence artefact?],.,181
Cc1cccc(NC(=O)c2cc3ccccc3o2)c1,26,15,i,8,90*,114
COC(=O)c1cccc(C(=O)Oc2ccc3ccccc3c2Br)n1,.,.,i,.,.,.
CCN1CCc2c(C#N)c(NCc3ccccc3)nc(N(CC)CC)c2C1,-11,5,i,0,-4,675*[fluorescence artefact?]
CCc1cc2c(NCCCC(=O)O)ncnc2s1,.,.,i,.,.,.
CCCC(=O)N1CCN(c2ccc(C(=O)CC)cc2F)CC1,.,.,i,.,.,.
COC(=O)c1ccc2c(=O)n(CCCCCC(=O)NCc3ccccn3)c(=O)[nH]c2c1,11,-2,.,-16,12,129
COc1ccc(CC(=O)Nc2ccc(-c3noc(-c4cc(OC)c(OC)c(OC)c4)n3)cc2)cc1,10,34,i,34,-8,121
O=C(Oc1cccc(-c2cnc3ccccc3n2)c1)c1ccco1,.,-1,.,-16,.,311*
N#Cc1ccc(-c2ccccc2)nc1SCC(=O)c1ccccc1,.,.,i,.,.,.
COc1ccc(OCCSc2ncccn2)cc1,14,-39,i,-36,56*,109
COc1ccccc1OCc1nnc(SCC(=O)c2cc(Cl)ccc2OC)o1,3,1,i,-3,-13,322*[fluorescence artefact?]
Cc1nccn1CCC(=O)O,2,6,i,7,5,115
CCc1ccc2[nH]c(=O)c(CN(Cc3ccc4c(c3)OCO4)C(=O)c3ccco3)cc2c1,-5,74*,i,41,-9,74
CN(C)c1nc(-c2ccccn2)nnc1-c1ccccc1,.,58*[fluorescence artefact?],.,-12,.,104
COc1ccc(CC(=O)Nc2ccc(-c3noc(-c4ccc(Cl)cc4)n3)cc2)cc1,.,66*,.,40,.,128
COc1ccc(NC(=O)c2ccc3c(=O)n(Cc4ccco4)c(=S)[nH]c3c2)c(OC)c1,-14,73*[fluorescence artefact?],i,13,6,110
CCOC(=O)c1ccccc1NC(=O)c1ccc(OC)c(OC)c1,.,.,i,.,.,.
SMILES,RORa activator,ERa coact inh,BAP1 inh,ERb SRC1 inh,SF-1 act,ERa SRC1 pot
CSCCC1NC(=O)NC1=O (configuration not stated),11,62*,i,-3,7,94
COc1cc2[nH]c(=S)n(Cc3ccco3)c(=O)c2cc1OC,.,8,.,-19,.,117
CCN1C(=O)C(C(=O)Nc2ccc(OC)cc2)C2CC1(C)Oc1ccccc12 (configuration not stated),8,-12,i,3,-8,114
CC(C)CCSc1nc2c(c(=O)[nH]c(=O)n2C)n1CCC(C)C,.,.,i,.,.,.
COc1ccc(OCC(=O)Nc2ccc(F)cc2)cc1,.,.,i,.,.,.
CCSc1nnc(NC(=O)c2ccccc2)s1,66*,.,i,.,49,.
O=C(Nc1cccc(C(F)(F)F)c1)C1CCCN(c2ncccn2)C1 (configuration not stated),11,6,i,0,11,129
COc1ccc(NC2=C(Cl)C(=O)N(c3ccc(Br)cc3)C2=O)cc1,.,.,i,.,.,.
O=C1N=C(c2ccccc2)S/C1=C\c1cccs1,.,57*[fluorescence artefact?],.,23,.,112
CSc1nc(N(CCO)CCO)c2sc3nc(-c4ccco4)c4c(c3c2n1)CCC4,-10,81*[fluorescence artefact?],.,83*[fluorescence artefact?],-7,52
CCOC(=O)N1CCN(C(=O)CS(=O)(=O)c2cn(Cc3ccccc3Cl)c3ccccc23)CC1,.,6,.,2,.,94
CN(C)c1ccc(/C=c2\sc3nc(-c4ccccc4)nn3c2=O)cc1,-10,69*[fluorescence artefact?],i,34,0,52
O=C(CSc1nc(Nc2ccccc2)nc(N2CCOCC2)n1)N1CCc2ccccc21,19,19,.,4,0,209*
COc1ccc2cc(CN(CCCN3CCOCC3)Cc3nnnn3C3CCCC3)c(=O)[nH]c2c1,-4,-10,i,-10,-10,261*[fluorescence artefact?]
CCOC(=O)c1cnn2c(C(F)(F)F)c3c(nc12)-c1ccccc1CC3,.,.,i,.,.,.
Cc1ccc(Cl)cc1NC(=O)COc1cc(C)c(Cl)c(C)c1,.,.,i,.,.,.
CN1C(=O)SC(Nc2ccccc2)C1=O (configuration not stated),.,-20,.,-24,.,110
O=C(NCCN1CCOCC1)NC1(C(F)(F)F)Oc2ccccc2O1,-2,1,.,2,-9,617*[fluorescence artefact?]
CCCCC(=O)Nc1cccc(-c2nnc(-c3ccccc3)o2)c1,68*,25,i,2,33,108
Cn1c(N)c(C(=O)CSc2nc3ccccc3n2-c2ccccc2)c(=O)n(C)c1=O,10,48,i,38,13,231*[fluorescence artefact?]
Cc1nc2sccn2c1-c1nc(-c2cc3ccccc3o2)cs1,16,61*,i,28,6,90
Cc1cnn(C(=S)NCCc2ccccc2)c1,27,-16,i,-8,53*,106
COc1cc(C(c2sc3nc(C)nn3c2O)N2CCN(c3ccccc3)CC2)cc(OC)c1OC (configuration not stated),-14,83*[fluorescence artefact?],i,-6,0,107
O=C(CSc1nccn1Cc1ccccc1)Nc1nccs1,57*,-19,i,-4,14,98
CC(C)CC(C(=O)OCC(=O)Nc1ncc(Cl)cc1Cl)N1C(=O)c2ccccc2C1=O (configuration not stated),.,11,.,28,.,107
CCN1C(=O)NC(c2ccc(Cl)cc2)C(C(=O)OCCc2ccccc2)=C1C (configuration not stated),.,.,i,.,.,.
CCCc1ccc(-c2ccc(C(=O)Nc3ccc(C)cc3)cc2)nc1,.,.,i,.,.,.

# Source: PubChem BioAssay
